Key:
[1] = Ratio of BR1 IC50 to xrs-6 IC50; assay type: functional
Summary of the method: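 MTT assay run in parallel on repair-competent CHO BR1 (40 000 cells/well) and repair-deficient xrs-6 (60 000 cells/well), both in αMEM with serum. 4 h attachment, then 18 h drug exposure from DMSO (final 1% or less), then drug-free medium. Four wells per dose, A540 against DMSO controls. The ratio is the BR1 IC50 divided by the xrs-6 IC50.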

XRS6 = assay: Cytotoxicity against CHO cell line xrs6; assay type: functional, cell-based; details: Cricetulus griseus
Summary of the method: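 MTT assay on DNA double-strand-break repair-deficient CHO xrs-6 cells grown in αMEM with serum, seeded at 60 000 cells/well and allowed to attach 4 h. Drug added from DMSO stock, final DMSO 1% or less, four replicate wells per dose. Exposure 18 h, then drug-free medium. Absorbance at 540 nm, compared against DMSO-only wells to give percent growth inhibition.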

HCT-116 = assay: Cytotoxicity against HCT116 cells.; assay type: functional, cell-based; details: Homo sapiens
Summary of the method: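 HCT 116 human colon tumour cells in McCoy's medium with 10% FBS, seeded at 40 000 cells/well and allowed 4 h to attach. Drug added in DMSO (0.5%), 3 days continuous exposure, four replicate wells per dose. MTT (5 mg/mL in PBS) added for 4 h, formazan dissolved in acidic 2-propanol, A540 read against DMSO controls for percent growth inhibition.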

[2] = biological target: T1, DNA topoisomerase 2 (Drosophila melanogaster) (UniProt P15348); assay: Inhibition of commercially obtained pure Drosophila Topoisomerase II in catalytic DNA unwinding.
T1 sequence (whole entry): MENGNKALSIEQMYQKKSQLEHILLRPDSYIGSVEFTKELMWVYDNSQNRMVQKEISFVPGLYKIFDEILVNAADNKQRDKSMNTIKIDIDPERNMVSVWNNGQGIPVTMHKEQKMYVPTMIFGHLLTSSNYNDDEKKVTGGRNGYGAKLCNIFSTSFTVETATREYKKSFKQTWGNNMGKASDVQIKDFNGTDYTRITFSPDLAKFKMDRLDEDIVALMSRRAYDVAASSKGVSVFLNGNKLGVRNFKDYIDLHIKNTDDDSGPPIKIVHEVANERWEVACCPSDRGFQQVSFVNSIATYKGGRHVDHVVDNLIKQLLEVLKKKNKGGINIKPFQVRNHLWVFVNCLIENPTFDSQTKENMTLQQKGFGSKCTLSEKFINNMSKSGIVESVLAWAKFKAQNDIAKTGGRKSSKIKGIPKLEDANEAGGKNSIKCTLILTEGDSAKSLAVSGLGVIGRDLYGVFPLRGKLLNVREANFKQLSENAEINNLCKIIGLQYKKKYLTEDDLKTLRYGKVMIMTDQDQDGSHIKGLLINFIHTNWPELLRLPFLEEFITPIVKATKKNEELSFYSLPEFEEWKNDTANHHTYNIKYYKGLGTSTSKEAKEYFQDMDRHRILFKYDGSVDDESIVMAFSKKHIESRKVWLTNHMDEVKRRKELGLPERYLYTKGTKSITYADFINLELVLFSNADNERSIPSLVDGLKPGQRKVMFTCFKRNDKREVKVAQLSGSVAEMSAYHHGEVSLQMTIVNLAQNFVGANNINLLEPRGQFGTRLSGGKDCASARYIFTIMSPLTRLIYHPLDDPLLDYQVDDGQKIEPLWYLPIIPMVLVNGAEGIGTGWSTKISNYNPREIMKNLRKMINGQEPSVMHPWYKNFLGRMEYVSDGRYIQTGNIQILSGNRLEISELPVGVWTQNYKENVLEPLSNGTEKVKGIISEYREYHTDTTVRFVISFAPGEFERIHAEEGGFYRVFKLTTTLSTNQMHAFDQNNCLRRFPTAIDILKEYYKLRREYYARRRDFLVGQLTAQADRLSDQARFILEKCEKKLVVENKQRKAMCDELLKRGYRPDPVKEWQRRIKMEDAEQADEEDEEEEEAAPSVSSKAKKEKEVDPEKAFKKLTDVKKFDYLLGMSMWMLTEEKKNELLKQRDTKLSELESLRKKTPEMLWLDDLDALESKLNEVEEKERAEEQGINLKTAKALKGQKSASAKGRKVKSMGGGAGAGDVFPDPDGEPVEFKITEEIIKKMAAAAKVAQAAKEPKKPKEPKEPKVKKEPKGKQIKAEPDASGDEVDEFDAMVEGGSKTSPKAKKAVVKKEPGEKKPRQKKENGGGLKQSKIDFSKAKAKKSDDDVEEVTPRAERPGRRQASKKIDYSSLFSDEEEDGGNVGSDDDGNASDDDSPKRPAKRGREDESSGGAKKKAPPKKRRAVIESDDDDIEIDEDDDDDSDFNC
Summary of the method: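 Relaxation assay with supercoiled pBR322 (0.5 μg) and pure Drosophila topoisomerase II at 3 units per reaction. Buffer: 50 mM Tris-HCl pH 8.0, 120 mM KCl, 10 mM MgCl2, 1 mM ATP, 0.5 mM DTT, 30 μg/mL BSA. Drug added in DMSO.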

[3] = biological target: DNA topoisomerase II (Homo sapiens) (UniProt P11388+Q02880); assay: In vitro inhibition of partially purified human ovarian carcinoma topoisomerase II of kDNA decatenation; assay type: protein assay
Summary of the method: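 Decatenation of kinetoplast DNA (0.2 μg) by one unit of partially purified human ovarian carcinoma topoisomerase II in 50 mM Tris-HCl pH 8.0, 120 mM KCl, 10 mM MgCl2, 1 mM ATP, 0.5 mM DTT, 30 μg/mL BSA. Compound added in DMSO. Stopped with sarkosyl stop buffer, 1% agarose/ethidium gel, UV visualization. Value is the concentration apparently inhibiting 90% of monomer-length kDNA production.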

SMILES | Ratio [1] | IC50 (XRS6) [µM] | IC50 (HCT-116) [µM] | IC90 [2] [µM] | IC90 [3] [µM]
COC1=CC(=O)c2cc3c(cc2C1=O)C(=O)c1occ2c1[C@@]3(C)CCC2 | 3 | 4.3 | 28 | – | –
C[C@@]12CCCc3coc(c31)C(=O)c1cc3c(cc12)C(=O)C(=O)C(Cl)=C3O | 4.5 | 27 | 33 | – | –
C[C@@]12CCCc3coc(c31)C(=O)c1cc3c(cc12)C(=O)C1=C(NCCS1(=O)=O)C3=O [ADOCIAQUINONE B] | 3 | 23 | 21 | 78 | < 11
O=C1c2c(O)ccc(O)c2C(=O)c2c(NCCNCCO)ccc(NCCNCCO)c21 [MITOXANTRONE] | – | 0.001 | – | 56 | –
COC1=CC(=O)c2cc3c(cc2C1=O)[C@]1(C)CCCc2coc(c21)C3=O | 3 | 4.3 | 28 | – | –
C[C@@]12CCCc3coc(c31)C(=O)c1cc3c(cc12)C(=O)/C(=N/CCS(=O)(=O)O)C=C3O | – | > 287 | > 143 | – | –
COc1cc(NS(C)(=O)=O)ccc1Nc1c2ccccc2nc2ccccc12 [AMSACRINE] | 4 | 0.24 | – | – | –
C[C@@]12CCCc3coc(c31)C(=O)c1cc3c(cc12)C(=O)C1=NCCS(=O)(=O)C1=C3O [ADOCIAQUINONE A] | 3 | 78 | 24 | – | –
C[C@@]12CCCc3coc(c31)C(=O)c1cc3c(cc12)C(=O)C=C(NCCS(=O)(=O)O)C3=O | – | > 287 | > 143 | – | –
C[C@@]12CCCc3coc(c31)C(=O)c1cc3c(cc12)C(=O)C(Cl)=C(O)C3=O | 4.5 | 27 | 33 | – | –
COc1cc([C@@H]2c3cc4c(cc3[C@@H](O[C@@H]3O[C@@H]5CO[C@@H](C)O[C@H]5[C@H](O)[C@H]3O)[C@H]3COC(=O)[C@H]23)OCO4)cc(OC)c1O [ETOPOSIDE] | 7 | 0.14 | – | 85 | –

Source: ChEMBL document CHEMBL1128184, “Topoisomerase II-mediated DNA cleavage by adocia- and xestoquinones from the Philippine sponge Xestospongia sp” (J Med Chem, 1995)
